# Compound activity as filed in PubChem BioAssay.
# DYRK1A inh = inhibitors of rat Dyrk1A kinase; Q63470; ADP-Glo luminescence, NFATc1 peptide; inhibition, % at 12.5 µM; 310,000 tested, 0.43% active;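 also: plate controls were vehicle with enzyme for no effect and no enzyme for full effect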
# CDK5 p35 inh = inhibitors of human CDK5/p35 kinase | Q00535+Q15078 | Recombinant CDK5/p35, ADP-Glo luminescence, 60 min | inhibition, % at 10 µM | 330,000 tested, 0.01% active;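 active = highest replicate inhibition of at least 50% and at least 75% of replicates reaching 50%; inconclusive = only one of the two criteria met; inactive = both criteria failed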;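 also: plate controls were DMSO neutral control for no effect and GW8510 at 10 µM for full effect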
# Target sequence (Q00535 whole entry, looked up): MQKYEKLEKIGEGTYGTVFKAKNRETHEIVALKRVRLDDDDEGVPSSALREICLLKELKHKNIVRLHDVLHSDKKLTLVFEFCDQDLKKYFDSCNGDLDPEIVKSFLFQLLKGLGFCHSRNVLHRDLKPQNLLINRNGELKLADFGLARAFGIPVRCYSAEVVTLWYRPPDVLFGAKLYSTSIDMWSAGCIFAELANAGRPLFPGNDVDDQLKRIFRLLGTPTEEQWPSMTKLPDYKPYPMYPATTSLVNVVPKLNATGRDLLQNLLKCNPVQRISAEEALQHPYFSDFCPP
# Target sequence (Q15078 whole entry, looked up): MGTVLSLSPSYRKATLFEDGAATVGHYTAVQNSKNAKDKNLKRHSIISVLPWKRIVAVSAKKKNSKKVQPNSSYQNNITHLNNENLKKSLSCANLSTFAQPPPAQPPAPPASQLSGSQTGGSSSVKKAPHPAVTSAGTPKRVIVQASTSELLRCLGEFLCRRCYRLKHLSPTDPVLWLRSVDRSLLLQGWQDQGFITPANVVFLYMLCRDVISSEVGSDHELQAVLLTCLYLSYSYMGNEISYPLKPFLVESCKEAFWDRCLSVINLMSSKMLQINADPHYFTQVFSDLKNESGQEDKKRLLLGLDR
# SR-BI DiI-HDL act = activators of SR-BI mediated HDL lipid uptake; CHO ldlA[mSR-BI] cells, DiI-HDL uptake fluorescence, 3 h; 100 = double the neutral-control signal; activation, % at 12.5 µM; 320,000 tested, 0.096% active;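 active = mean replicate activation of at least 60% and every replicate at or above 60%; inconclusive = mean or all-replicate condition met, but not both; inactive = mean below 60% and not all replicates reaching 60%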;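 also: 0% = median plate neutral-control signal and 100% = twice that signal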
#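 Assay system: LDL receptor-deficient CHO ldlA cells overexpressing murine SR-BI / Medium: BSA-supplemented, HEPES-buffered Ham's F12, pH 7.4 / Probe or stimulus: DiI-labelled HDL at 10 µg/mL final / Timing: compound with DiI-HDL co-incubation, 3 h at 37 °C / Technique: bottom-read cell fluorescence after medium removal, ex 550/em 595 nm / Measure: HDL uptake via cellular fluorescence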
# SR-BI HDL uptake = inhibitors of mouse SR-BI mediated HDL lipid uptake | Q61009 | ldlA[mSR-BI] CHO cells, DiI-HDL uptake fluorescence, 3 h | inhibition, % at 12.5 µM | 320,000 tested, 0.96% active | AID 488896;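 active = mean replicate inhibition of at least 70% and a set share of replicates each scoring 70 or more; inconclusive = meets just one of the two criteria; inactive = fails both criteria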;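 also: 0% = median of neutral control wells and 100% = median of positive control wells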
# dFosB act-1 = activators of mouse delta FosB homodimer | P13346 | purified delta FosB, TAMRA-CDK5 oligo fluorescence polarization; percent of positive-control signal above neutral wells | activation, % at 25 µM | 340,000 tested, 0.99% active | AID 493131;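 active = mean activation above about 17%, with every replicate also reaching it, limit read from the data, passing the limit was not always enough; inconclusive = only one of the two conditions met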
# NSD2 inh = inhibitors of human histone methyltransferase NSD2. inhibition, % at 12.5 µM. 310,000 tested, 0.54% active. NSD2 peptide methylation, AlphaScreen, 120 min
# dFosB act-2 = enhances mouse delta FosB homodimer binding to DNA | 2,400 tested, under 10 active | purified delta FosB, TAMRA-CDK5 oligo fluorescence polarization; normalised: neutral wells 0, positive control 100 | activation, % at 24.9 µM | shares compounds with dFosB act-1;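 active = highest replicate activation at or above 34% and every replicate reaching that threshold; inconclusive = meets only one of the two criteria; inactive = meets neither criterion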;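 also: higher polarization means more probe DNA bound by delta FosB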
# An asterisk follows results filed as active; ? = inconclusive; / = no result shown. In the library only some 2.5% were active in any assay of this set; here they are far more common. Rule as the data show it, unless noted: active = inhibition above about 50%; inactive = the rest.
SMILES,DYRK1A inh,CDK5 p35 inh,SR-BI DiI-HDL act,SR-BI HDL uptake,dFosB act-1,NSD2 inh,dFosB act-2
CCCNC(=O)c1ccc(CN2CCc3ccccc3C2)cc1,1,0,22,-22,-4,0,/
O=C(Cn1cnc2c(nnn2-c2cccc(Cl)c2)c1=O)NCc1ccccc1,-4,2,39,-39,68*,/,1
Cc1cc2[nH]c(=O)c(=O)[nH]c2cc1S(=O)(=O)NCC(C)c1ccccc1 (stereo unspecified),/,/,/,/,/,1,/
Clc1ccc(-n2c(SCc3cccc4ccccc34)nnc2-c2ccccn2)cc1,/,/,/,/,/,1,/
Cc1cccc(C)c1NC(=O)CNC(=O)c1cccc(S(=O)(=O)NCc2cccs2)c1,-7,3,5,-5,24*,-2,-2
Cc1nn(Cc2ccc(Cl)cc2)c(C)c1NC(=O)Cn1nc([N+](=O)[O-])c(Cl)c1C,-9,-1,-42,42,20*,1,8
CC1CCC(NC(=O)CN(C)CC(=O)Nc2ccc(F)cc2)CC1 (stereo unspecified),/,0,12,-12,-4,-1,/
O=C(Nc1nnc(CSCc2ccc(Cl)cc2)s1)c1cccc([N+](=O)[O-])c1,-7,-1,28,-28,-2,3,/
O=C(COc1ccccc1)N1CCN(c2nnc(-c3ccccc3)c3ccccc23)CC1,2,-2,-35,35,-13,3,/
CC(C)(C)c1cc(CCC(=O)NCCc2ccccn2)cc(C(C)(C)C)c1O,-3,0,-13,13,-10,-2,/
COc1cccc(-c2cc(C(=O)Nc3cnn(Cc4ccccc4C)c3)no2)c1,-4,-1,-54,54,43*,1,1
COc1ccc(NC(=O)C2CC(=O)N/C(=N/N=C/c3ccco3)S2)cc1 (stereo unspecified),/,/,/,/,/,-1,/
O=C(Nn1c(C2CCCCC2)nc2ccccc2c1=O)c1ccc([N+](=O)[O-])cc1Cl,-6,0,16,-16,43*,/,3
Cc1cc(N2CCCC2)nc2ccc(NC(=S)NCCCN3CCC(C)CC3)cc12,2,0,19,-19,46*,/,2
O=C(Cn1cnc2sc(-c3ccccc3)cc2c1=O)NCc1ccccc1,-6,0,29,-29,32*,1,5
O=C(/C=C/c1cccc2ccccc12)N1CCOCC1,3,2,-23,23,2,-1,/
CC(C)Cc1cc(C(=O)N(C)C2CCCN(Cc3ccccc3F)C2)n(C)n1 (stereo unspecified),0,1,-11,11,-1,-1,/
CC(C)C[C@H]1CN([C@@H](Cc2ccc(O)cc2)CN2CCC[C@@H]2CN2C(=O)C(=O)NC[C@@H]2Cc2ccccc2)C(=O)C(=O)N1CC1CCCCC1,/,0,-1,1,-10,/,/
Cc1ccc(C(=O)Nc2cccc(C(F)(F)F)c2)cc1NC(=O)c1nccn1C,5,4,-30,30,27*,/,-1
Cc1ccc(C(=O)N2CCCCC2)cc1NC1=C(Cl)C(=O)N(Cc2ccccc2)C1=O,-2,-1,6,-6,-15,1,/
Cc1ccc(NC(=O)CC2S/C(=N/N=C/c3ccco3)NC2=O)cc1Cl (stereo unspecified),5,-2,-17,17,33*,1,-1
COc1cccc(NS(=O)(=O)c2ccc3[nH]cc(C(=O)NC4CC4)c(=O)c3c2)c1,-6,1,17,-17,-27,6,/
COc1ccc(C(=O)n2cnc(N)n2)cc1,9,1,19,-19,-11,0,/
COCc1c(C#N)c(NCc2cc(OC)c(OC)c(OC)c2)nc(C)c1[N+](=O)[O-],13,2,-71,?,3,3,/
CCCS(=O)(=O)c1ccc(COC(=O)Cc2ccc([N+](=O)[O-])cc2)cc1,/,-2,-10,10,-7,24,/
SMILES,DYRK1A inh,CDK5 p35 inh,SR-BI DiI-HDL act,SR-BI HDL uptake,dFosB act-1,NSD2 inh,dFosB act-2
COc1ccc(NC(=O)c2cn(C)c(=O)c3cc(OC)c(OC)cc23)c(OC)c1,-3,0,/,/,20*,-1,2
COC(=O)c1ccc2c(c1)C(C)(C)C(/C=C/c1ccc(O)cc1)=[N+]2C,6,11,-71,?,119*,8,2
CC(C)c1ccc(NC(=O)C2CC(=O)Nc3nc4ccccc4n32)cc1 (stereo unspecified),-9,-1,7,-7,81*,-2,5
CC(C)Cn1c(=O)cc(N2CCN(c3cccc(C(F)(F)F)c3)CC2)[nH]c1=O,/,/,/,/,/,0,/
O=C1CC(C(=O)Nc2ccc(Cl)c(Cl)c2)S/C(=N\N=C\c2ccco2)N1 (stereo unspecified),-7,-1,-14,14,32*,1,0
COc1ccc(NC(=O)NNC(=O)COc2ccc(Cl)cc2C)cc1OC,-3,-3,9,-9,45*,/,4
N#Cc1ccc(-c2ccc(OCC(=O)NCC(=O)Nc3ccc(F)c(F)c3F)cc2)cc1,2,-3,-20,20,42*,-3,7
C=CCn1c(SCc2nc3ccccc3c(=O)[nH]2)nc2scc(C3CC3)c2c1=O,-5,0,/,/,33*,-2,3
O=C(CSc1nnc(-c2ccc(Br)cc2)o1)Nc1cccc2ccccc12,-6,2,-3,3,30*,0,0
COc1cccc(C2c3[nH]c4ccccc4c3C[C@H]3C(=O)N(C4CC4)CC(=O)N23)c1 (stereo partly specified),-2,2,-63,63,-7,2,/
Clc1ccc(-c2ccnc(Oc3cc(Cl)ccc3Cl)n2)cc1,0,1,/,/,19*,-5,-7
O=C(NC1=NCCS1)c1cccs1,4,-3,5,-5,27*,-1,2
